Reference: ChEMBL document CHEMBL1146073, “A pyridazine series of alpha2/alpha3 subtype selective GABA A agonists for the treatment of anxiety” (J Med Chem, 2006)
The source made the active and inactive calls. No cut-off for these calls is given here.

How the values were obtained:
[1] = Oral bioavailability in Rhesus monkey; assay type: ADME, organism-based, Macaca mulatta; conditions: in vivo
How it was run: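 Pharmacokinetics from six animals per species: three dosed iv and three dosed po.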

Rattus norvegicus [2] = test: Anxiolytic activity in rat plus-maze assay at 0.3 mg/kg, po; assay type: functional, organism-based; design: dose 0.3 mg/kg
How it was run: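 Rats given vehicle (0.5% methyl cellulose) or compound orally; chlordiazepoxide 5 mg/kg ip as positive control. Placed on elevated plus maze 30 min after dosing; time on open arms recorded as anxiety index. Significance versus vehicle at p < 0.05; mean ± SEM, n = 16-18/group.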

[3] = target: T1, GABA-A receptor; anion channel (Rattus norvegicus) (UniProt O09028+P15431+P18506+P18508+P19969+P20236+P23574+P23576+P28471+P28473+P30191+P62813+P63079+P63138+Q91ZM7+Q9ES14); test: Receptor occupancy in vivo by displacement of [3H]Ro-151788 binding from GABA-A receptor in rat at 0.3 mg/kg, po; assay type: functional, organism-based; design: dose 0.3 mg/kg
How it was run: (§1)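 Rat in vivo occupancy measured by [3H]Ro 15-1788 binding after oral dosing. Rats taken as a subgroup after the plus-maze trial, i.e. 30 min post-dose or later. ED50 derived from dose-dependent occupancy. Mean ± SEM, n = 5-10/group.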

[4] = target: GABA-A receptor; alpha-5/beta-3/gamma-2 (Homo sapiens) (UniProt P18507+P28472+P31644); test: Efficacy against recombinant human GABA-Aalpha5 plus beta-3-gamma-2 expressed in L(tk-) cells by whole cell patch clamp method; assay type: functional, cell-based
How it was run: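 Whole-cell patch clamp on αxβ3γ2 receptors stably expressed in L(tk-) cells, measuring the effect on current evoked by an EC20-equivalent of GABA. Reported relative to full agonist chlordiazepoxide (=1.0), or as direct percent modulation of the EC20 control, with inverse agonism given as percent. Mean of at least four independent experiments.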

[5] = target: T1, GABA-A receptor; anion channel (Rattus norvegicus); test: Receptor occupancy in vivo by displacement of [3H]Ro-151788 binding from GABA-A receptor in rat at 1 mg/kg, po; assay type: functional, organism-based; design: dose 1 mg/kg; how it was run: as §1
Rattus norvegicus [6] = test: Anxiolytic activity in rat plus-maze assay at 1 mg/kg, po

bioavailability [1] [%]	Activity [3] [%]	Efficacy [4] [%]	Activity [5] [%]	SMILES	Activity (Rattus norvegicus [2])	Activity (Rattus norvegicus [6])
46	56	-5		Fc1cnc(-c2cc(-c3cnnc(-c4c(F)cncc4F)c3)ccc2F)c(F)c1	Active	
			71	Fc1cnc(-c2cc(-c3ccc(F)c(-c4ncc(F)cc4F)c3)cnn2)c(F)c1		Active
